Experimental data from ChEMBL document CHEMBL1158390, “Photo-inducible cytotoxic and clastogenic activities of 3,6-di-substituted acridines obtained by acylation of proflavine” (Eur J Med Chem, 2009).
Activity calls are given as the source filed them. The calls are words filed in the database; no cut-off is given here.

How the values were obtained:
[1] = test system: CHO; assay: Phototoxicity in transformed CHO cells after 24 hrs incubation in dark by WST1 assay; assay type: functional, cell-based; settings: Cricetulus griseus, light or radiation study
In short: (§1)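 CHO cells (50,000/well, McCoy's 5A with 10% FCS) grown 24 h, then dosed with a concentration range in duplicate (DMSO under 0.5% final). Either kept dark or irradiated at once (4.5 J/cm²: 0.36 UVA plus 4.14 visible, 750 W m⁻²), then 24 h at 37 °C. After PBS washes, 20 min with WST1 and absorbance read at 450 nm. IC50 is the 50% drop versus control.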

[2] = test system: CHO; assay: Phototoxicity in transformed CHO cells after 24 hrs of UV irradiation by WST1 assay; assay type: functional, cell-based; settings: Cricetulus griseus, light or radiation study; in short: as §1
[3] = Phototoxicity in normal human keratinocytes after 24 hrs incubation in dark by WST1 assay; assay type: cell-based; settings: Keratinocyte, light or radiation study
[4] = Phototoxicity in normal human keratinocytes after 24 hrs of UV irradiation by WST1 assay; assay type: cell-based; settings: Keratinocyte, light or radiation study
[5] = test system: CHO-K1; assay: Clastogenic activity in CHOK1 cells assessed as lowest drug concentration required to increase number of micronucleated cells after 3 hrs incubation in dark by micronucleus assay; assay type: functional, Cricetulus griseus
In short: (§2)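 CHO-K1 cells (50,000, chamber slides) grown 24 h, then dosed with a concentration range in duplicate, either kept dark or irradiated at once (4.5 J/cm², 1 min, 320–800 nm, 750 W m⁻², samples held at 4 °C). Exposure 3 h at 37 °C, then 5 μg/mL cytochalasin B for 24 h. Methanol fixation, Giemsa staining, 2000 binucleated cells per concentration scored at doses giving under 50% toxicity. χ² test against control. MCC is the lowest concentration giving a significant increase.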

[6] = test system: CHO-K1; assay: Clastogenic activity in CHOK1 cells assessed as lowest drug concentration required to increase number of micronucleated cells after 3 hrs of UV irradiation by micronucleus assay; assay type: functional, Cricetulus griseus; in short: as §2
[7] = Ratio of IC50 for normal human keratinocytes incubated in dark to IC50 for normal human keratinocytes incubated under UV irradiation; assay type: cell-based, Keratinocyte; settings: read-out: Ratio IC50
[8] = test system: CHO; assay: Ratio of IC50 for transformed CHO cells incubated in dark to IC50 for transformed CHO cells incubated under UV irradiation; assay type: functional, Cricetulus griseus
[9] = test system: CHO-K1; assay: Clastogenic activity in CHOK1 cells assessed as induction of chromosomal mutation and misaggregation at 15 uM incubated in dark for 3 hrs by micronucleus assay in presence of protective antioxidant mannitol treated 2 hrs before compound addition; assay type: functional, cell-based; settings: Cricetulus griseus
In short: (§3)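 CHO-K1 cells (50,000, chamber slides, McCoy's 5A with 10% FCS) grown 24 h, then given 2 mM mannitol for 2 h at 37 °C. Then either dark treatment or irradiation at 4.5 J/cm² (UVA-visible 320–800 nm, 750 W m⁻²). Exposure 3 h at 37 °C, then 5 μg/mL cytochalasin B for 24 h. Giemsa staining; binucleated cells scored for micronuclei at 1000×.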

[10] = test system: CHO-K1; assay: Clastogenic activity in CHOK1 cells assessed as induction of chromosomal mutation and misaggregation at 0.15 uM after 3 hrs of 4.5 J/cm'2 UV irradiation by micronucleus assay in presence of protective antioxidant mannitol treated 2 hrs before compound addition; assay type: functional, cell-based; settings: Cricetulus griseus; in short: as §3

| SMILES | IC50 [1] | IC50 [2] | IC50 [3] | IC50 [4] | Activity [5] | Activity [6] | Activity ([5]; Cricetulus griseus) | Activity ([6]; Cricetulus griseus) | selectivity ratio [7] | Ratio IC50 [8] | Activity [9] | Activity [10] |
| --- | --- | --- | --- | --- | --- | --- | --- | --- | --- | --- | --- | --- |
| O=C(Nc1ccc2cc3ccc(NC(=O)c4ccc(Cl)cc4)cc3nc2c1)c1ccc(Cl)cc1 | > 50 µM | 940 nM | > 50 µM | 5.4 µM | 2.38 µM | 0.12 µM | – | – | – | – | – | – |
| CCC(=O)Nc1ccc2cc3ccc(NC(=O)CC)cc3nc2c1 | > 50 µM | 2900 nM | > 50 µM | 2.4 µM | 1.15 µM | 0.03 µM | – | – | – | – | – | – |
| O=C(Nc1ccc2cc3ccc(NC(=O)c4ccc(F)cc4)cc3nc2c1)c1ccc(F)cc1 | > 50 µM | > 50000 nM | > 50 µM | > 50 µM | – | 1.81 µM | inactive | – | – | – | – | – |
| O=C(Nc1ccc2cc3ccc(NC(=O)c4ccc([N+](=O)[O-])cc4)cc3nc2c1)c1ccc([N+](=O)[O-])cc1 | 40.2 µM | > 50000 nM | > 50 µM | > 50 µM | – | – | inactive | inactive | – | – | – | – |
| O=C(Nc1ccc2cc3ccc(NC(=O)c4ccco4)cc3nc2c1)c1ccco1 | 2.5 µM | 16400 nM | 34.1 µM | 19.3 µM | – | – | inactive | inactive | – | – | – | – |
| CC(C)(C)OC(=O)Nc1ccc2cc3ccc(NC(=O)OC(C)(C)C)cc3nc2c1 | 6.1 µM | 120 nM | > 50 µM | 0.14 µM | – | – | inactive | inactive | 100 | – | – | – |
| O=C(Nc1ccc2cc3ccc(NC(=O)c4ccccc4)cc3nc2c1)c1ccccc1 | 23.8 µM | 260 nM | > 50 µM | 0.33 µM | – | – | inactive | inactive | 100 | 90 | – | – |
| O=C(Nc1ccc2cc3ccc(NC(=O)c4cccc5ccccc45)cc3nc2c1)c1cccc2ccccc12 | 42.3 µM | 320 nM | > 50 µM | 24.1 µM | – | 0.13 µM | inactive | – | – | 130 | – | – |
| CC(C)(C)C(=O)Nc1ccc2cc3ccc(NC(=O)C(C)(C)C)cc3nc2c1 | 0.11 µM | 100 nM | 3.28 µM | 4.69 µM | – | – | inactive | inactive | – | – | – | – |
| COC(=O)Nc1ccc2cc3ccc(NC(=O)OC)cc3nc2c1 | 15.8 µM | 3800 nM | > 50 µM | 8.1 µM | 0.47 µM | 0.21 µM | – | – | – | – | – | – |
| CC(=O)Nc1ccc2cc3ccc(NC(C)=O)cc3nc2c1 | > 50 µM | 37200 nM | > 50 µM | 41.2 µM | 11.01 µM | 0.24 µM | – | – | – | – | – | – |
| COc1ccc(C(=O)Nc2ccc3cc4ccc(NC(=O)c5ccc(OC)cc5)cc4nc3c2)cc1 | 45.2 µM | 43400 nM | > 50 µM | > 50 µM | – | – | inactive | inactive | – | – | – | – |
| Nc1ccc(C(=O)Nc2ccc3cc4ccc(NC(=O)c5ccc(N)cc5)cc4nc3c2)cc1 | > 50 µM | > 50000 nM | > 50 µM | > 50 µM | – | 0.13 µM | inactive | – | – | – | – | – |
| Cc1ccc(C(=O)Nc2ccc3cc4ccc(NC(=O)c5ccc(C)cc5)cc4nc3c2)cc1 | 43.1 µM | 1340 nM | > 50 µM | 4.04 µM | 2.11 µM | 0.02 µM | – | – | – | – | – | – |
| CCCC(=O)Nc1ccc2cc3ccc(NC(=O)CCC)cc3nc2c1 | 38.9 µM | 1340 nM | > 50 µM | 0.57 µM | 1.01 µM | 0.007 µM | – | – | 100 | – | Active | Active |
| O=C(Nc1ccc2cc3ccc(NC(=O)c4ccc(Cl)c(Cl)c4)cc3nc2c1)c1ccc(Cl)c(Cl)c1 | > 50 µM | > 50000 nM | > 50 µM | > 50 µM | – | – | inactive | inactive | – | – | – | – |
| O=C(Nc1ccc2cc3ccc(NC(=O)c4cc(C(F)(F)F)cc(C(F)(F)F)c4)cc3nc2c1)c1cc(C(F)(F)F)cc(C(F)(F)F)c1 | > 50 µM | > 50000 nM | > 50 µM | > 50 µM | – | – | inactive | inactive | – | – | – | – |
| N#Cc1ccc(C(=O)Nc2ccc3cc4ccc(NC(=O)c5ccc(C#N)cc5)cc4nc3c2)cc1 | > 50 µM | 3460 nM | > 50 µM | 33.5 µM | – | 0.06 µM | inactive | – | – | – | – | – |
| Nc1ccc2cc3ccc(N)cc3nc2c1 [PROFLAVINE] | 1.1 µM | 520 nM | > 50 µM | > 50 µM | 0.005 µM | 0.004 µM | – | – | – | – | – | – |
